ChEMBL document CHEMBL1141682, “Discovery of novel potent and selective dipeptide hepatitis C virus NS3/4A serine protease inhibitors” (Bioorg Med Chem Lett, 2008)

Experiments:
[1] = Inhibition of full length HCV NS3/4A protease; parameters: species or system Hepacivirus hominis
Outline: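 Full-length recombinant genotype 1 NS3 protease was run with a truncated NS4A cofactor in a biochemical assay. Inhibition constants (Ki) are reported.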

Hepatitis C virus = experiment: Inhibition of HCV replication in human HuH7-Rep cells containing subgenomic bicistronic clone; assay type: functional, organism-based, Hepacivirus hominis; conditions: Huh-7
Outline: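 Huh7 cells carried the subgenomic bicistronic replicon clone ET with a luciferase reporter. EC50 is the concentration that cut luciferase signal by 50% relative to untreated control.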

[2] = Metabolic stability in human liver microsomess after 15 mins at 5 uM; assay type: ADME, Microsome; conditions: liver microsomes
Outline: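 Compound at 5 µM was incubated with human liver microsomes for 15 min at 37 °C. Stability is expressed as percent of compound metabolized.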

[3] = Plasma concentration in Sprague-Dawley rat at 10 mg/kg, po after 2 hrs; assay type: ADME, organism-based; parameters: dose 10 mg/kg, route oral
Outline: (§1)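 Male SD rats (n = 2 per route) got a single dose: 2 mg/kg IV in 20% hydroxypropyl-β-cyclodextrin, or 10 mg/kg oral in 50% PEG400 with 2.5% vitamin E-TPGS. Plasma was sampled out to 8 h. Heart and liver levels were taken at 8 h. Oral half-life was fitted over 2–8 h. Bioavailability compares oral against IV exposure.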

[4] = Half life (2 to 8 hrs) in Sprague-Dawley rat at 2 mg/kg, iv; assay type: ADME, organism-based; parameters: dose 2 mg/kg, route intravenous; conditions: in vivo
Rattus norvegicus [5] = experiment: Clearance in Sprague-Dawley rat at 2 mg/kg, iv; assay type: ADME, organism-based; parameters: dose 2 mg/kg, route intravenous; conditions: in vivo; outline: as §1
[6] = Drug level in Sprague-Dawley rat heart at 2 mg/kg, iv after 8 hrs; assay type: ADME, organism-based; parameters: dose 2 mg/kg, route intravenous; conditions: read-out: Drug uptake; outline: as §1
[7] = Plasma concentration in Sprague-Dawley rat at 2 mg/kg, iv after 0.33 hrs; assay type: ADME, organism-based; parameters: dose 2 mg/kg, route intravenous; outline: as §1
Huh-7 = experiment: Cytotoxicity against human HuH7 cells by CMV-luciferase assay; assay type: functional
Outline: (§2)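 Cytotoxicity was tested in MT4-LTR-Luc and Huh7-CMV-Luc reporter cell lines. Results are given as CC50.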

[8] = Plasma concentration in Sprague-Dawley rat at 10 mg/kg, po after 4 hrs; assay type: ADME, organism-based; parameters: dose 10 mg/kg, route oral; outline: as §1
Rattus norvegicus [9] = experiment: AUC (0 to infinity) in Sprague-Dawley rat at 2 mg/kg, iv; assay type: ADME, organism-based, Plasma; parameters: time infinity, dose 2 mg/kg, route intravenous; conditions: in vivo; outline: as §1
[10] = Plasma concentration in Sprague-Dawley rat at 10 mg/kg, po after 1 hr; assay type: ADME, organism-based; parameters: dose 10 mg/kg, route oral; outline: as §1
[11] = Plasma concentration in Sprague-Dawley rat at 2 mg/kg, iv after 2 hrs; assay type: ADME, organism-based; parameters: dose 2 mg/kg, route intravenous; outline: as §1
[12] = AUC (0 to 8 hrs) in Sprague-Dawley rat at 2 mg/kg, iv; assay type: ADME, organism-based; parameters: time < 8 hr, dose 2 mg/kg, route intravenous; conditions: plasma; outline: as §1
[13] = Plasma concentration in Sprague-Dawley rat at 2 mg/kg, iv after 4 hrs; assay type: ADME, organism-based; parameters: dose 2 mg/kg, route intravenous; outline: as §1
[14] = Volume of distribution in steady state in Sprague-Dawley rat at 2 mg/kg, iv; assay type: ADME, organism-based; parameters: dose 2 mg/kg, route intravenous; conditions: in vivo, read-out: Vdss; outline: as §1
[15] = Plasma concentration in Sprague-Dawley rat at 2 mg/kg, iv after 1 hr; assay type: ADME, organism-based; parameters: dose 2 mg/kg, route intravenous; outline: as §1
[16] = AUC (0 to infinity) in Sprague-Dawley rat at 10 mg/kg, po; assay type: ADME, organism-based; parameters: time infinity, dose 10 mg/kg, route oral; conditions: plasma; outline: as §1
[17] = Plasma concentration in Sprague-Dawley rat at 10 mg/kg, po after 0.5 hrs; assay type: ADME, organism-based; parameters: dose 10 mg/kg, route oral; outline: as §1
[18] = Drug level in Sprague-Dawley rat liver at 2 mg/kg, iv after 8 hrs; assay type: ADME, organism-based; parameters: dose 2 mg/kg, route intravenous; conditions: read-out: Drug uptake; outline: as §1
[19] = AUC (0 to 8 hrs) in Sprague-Dawley rat at 10 mg/kg, po; assay type: ADME, organism-based; parameters: time < 8 hr, dose 10 mg/kg, route oral; conditions: plasma; outline: as §1
[20] = Oral bioavailability in Sprague-Dawley rat at 10 mg/kg, po; assay type: ADME, organism-based; conditions: in vivo; outline: as §1
[21] = Tmax in Sprague-Dawley rat at 10 mg/kg, po; assay type: ADME, organism-based; parameters: dose 10 mg/kg, route oral; conditions: in vivo; outline: as §1
[22] = Cmax in Sprague-Dawley rat at 10 mg/kg, po; assay type: ADME, organism-based; parameters: dose 10 mg/kg, route oral; conditions: in vivo; outline: as §1
[23] = Drug level in Sprague-Dawley rat liver at 10 mg/kg, po after 8 hrs; assay type: ADME, organism-based; parameters: dose 10 mg/kg, route oral; conditions: read-out: Drug uptake; outline: as §1
[24] = Half life (2 to 8 hrs) in Sprague-Dawley rat at 10 mg/kg, po; assay type: ADME, organism-based; parameters: dose 10 mg/kg, route oral; conditions: in vivo; outline: as §1
[25] = Plasma concentration in Sprague-Dawley rat at 2 mg/kg, iv after 8 hrs; assay type: ADME, organism-based; parameters: dose 2 mg/kg, route intravenous; outline: as §1
[26] = Plasma concentration in Sprague-Dawley rat at 2 mg/kg, iv after 0.12 hrs; assay type: ADME, organism-based; parameters: dose 2 mg/kg, route intravenous; outline: as §1
MT4 = experiment: Cytotoxicity against human MT4 cells by LTR-luciferase assay; assay type: functional; outline: as §2
[27] = Plasma concentration in Sprague-Dawley rat at 10 mg/kg, po after 8 hrs; assay type: ADME, organism-based; parameters: dose 10 mg/kg, route oral; outline: as §1
[28] = Drug level in Sprague-Dawley rat heart at 10 mg/kg, po after 8 hrs; assay type: ADME, organism-based; parameters: dose 10 mg/kg, route oral; outline: as §1
[29] = Permeability from apical to basolateral side of human Caco-2 cells; assay type: ADME, cell-based

## COc1ccc2c(O[C@@H]3C[C@H]4C(=O)N[C@]5(C(=O)NS(=O)(=O)C6CC6)C[C@H]5/C=C\CCCCCC(=O)N4C3)cc(-c3nc(C(C)C)cs3)nc2c1
[1]
  Ki: 0.4 nM
Hepatitis C virus
  EC50: 23.9 nM
[2]
  metabolized at 0.25 h, 5 µM: 82.4%

## COc1ccc2c(O[C@@H]3C[C@H]4C(=O)N[C@]5(C(=O)NS(=O)(=O)C6CC6)C[C@H]5/C=C\CCCCCCC(=O)N4C3)cc(-c3nc(C(C)C)cs3)nc2c1C
[1]
  Ki: 2.8 nM
Hepatitis C virus
  EC50: 5.84 nM

## COc1ccc2c(O[C@@H]3C[C@H]4C(=O)N[C@]5(C(=O)NS(=O)(=O)C6CC6)C[C@H]5/C=C\CCCCCCC(=O)N4C3)cc(-c3nc(C(C)C)cs3)nc2c1
[1]
  Ki: 0.65 nM
Hepatitis C virus
  EC50: 18 nM
[2]
  metabolized at 0.25 h, 5 µM: 98%

## COc1ccc2c(O[C@@H]3C[C@H]4C(=O)N[C@]5(C(=O)O)C[C@H]5/C=C\CCCCCCC(=O)N4C3)cc(-c3csc(NC(C)C)n3)nc2c1
[1]
  Ki: 46 nM
Hepatitis C virus
  EC50: 1980 nM

## COc1ccc2c(O[C@@H]3C[C@H]4C(=O)N[C@]5(C(=O)NS(=O)(=O)C6CC6)C[C@H]5/C=C\CCCCCCC(=O)N4C3)cc(-c3nccs3)nc2c1C
[1]
  Ki: 0.5 nM
Hepatitis C virus
  EC50: 4.37 nM
[2]
  metabolized at 0.25 h, 5 µM: 98.4%

## COc1ccc2c(O[C@@H]3C[C@H]4C(=O)N[C@]5(C(=O)NS(=O)(=O)C6CC6)C[C@H]5/C=C\CCCCCC(=O)N4C3)cc(-c3nc(C(C)C)cs3)nc2c1C
[1]
  Ki: 0.2 nM
Hepatitis C virus
  EC50: 3.55 nM
[2]
  metabolized at 0.25 h, 5 µM: 50.2%

## COc1ccc2c(O[C@@H]3C[C@H]4C(=O)N[C@]5(C(=O)NS(=O)(=O)C6CC6)C[C@H]5/C=C\CCCCCCC(=O)N4C3)cc(-c3cscn3)nc2c1
[1]
  Ki: 0.5 nM
Hepatitis C virus
  EC50: 3.97 nM

## COc1ccc2c(O[C@@H]3C[C@H]4C(=O)N[C@]5(C(=O)O)C[C@H]5/C=C\CCCCCCC(=O)N4C3)cc(-c3nc(C(C)C)cs3)nc2c1
[1]
  Ki: 18 nM
Hepatitis C virus
  EC50: 5040 nM

## COc1ccc2c(O[C@@H]3C[C@H]4C(=O)N[C@]5(C(=O)NS(=O)(=O)C6CC6)C[C@H]5/C=C\CCCCCCC(=O)N4C3)cc(-c3nccs3)nc2c1Br
[1]
  Ki: 0.1 nM
Hepatitis C virus
  EC50: 1.9 nM
[2]
  metabolized at 0.25 h, 5 µM: 100%

## COc1ccc2c(O[C@@H]3C[C@H]4C(=O)N[C@]5(C(=O)NS(=O)(=O)C6(C)CC6)C[C@H]5/C=C\CCCCCC(=O)N4C3)cc(-c3nc(C(C)C)cs3)nc2c1Cl
[1]
  Ki: 0.2 nM
[3]
  concentration at 2 h: 632 ng/mL
[4]
  half-life: 2.49 h
Hepatitis C virus
  EC50: 3.76 nM
Rattus norvegicus [5]
  CL: 65.7 mL/min/kg
[6]
  concentration at 8 h: 15.1 ng/g
[7]
  concentration at 0.33 h: 708 ng/mL
Huh-7
  CC50: > 20000 nM
[8]
  concentration at 4 h: 363 ng/mL
Rattus norvegicus [9]
  AUC: 2154 ng·h/mL
[10]
  concentration at 1 h: 693 ng/mL
[11]
  concentration at 2 h: 290 ng/mL
[2]
  metabolized at 0.25 h, 5 µM: 42.6%
[12]
  AUC(0-t) at 8 h: 1960 ng·h/mL
[13]
  concentration at 4 h: 139 ng/mL
[14]
  Vd: 2.75 L/kg
[15]
  concentration at 1 h: 449 ng/mL
[16]
  AUC(0-inf): 3610 ng·h/mL
[17]
  concentration at 0.5 h: 698 ng/mL
[18]
  concentration at 8 h: 3660 ng/g
[19]
  AUC(0-t) at 8 h: 3070 ng·h/mL
[20]
  bioavailability: 31%
[21]
  Tmax: 0.75 h
[22]
  Cmax: 715 ng/mL
[23]
  concentration at 8 h: 7660 ng/g
[24]
  half-life: 2.73 h
[25]
  concentration at 8 h: 53 ng/mL
[26]
  concentration at 0.12 h: 1500 ng/mL
MT4
  CC50: > 20000 nM
[27]
  concentration at 8 h: 133 ng/mL
[28]
  concentration at 8 h: 35.8 ng/g
[29]
  Papp A→B: 11.1 ×10⁻⁶ cm/s

## COc1ccc2c(O[C@@H]3C[C@H]4C(=O)N[C@]5(C(=O)NS(=O)(=O)C6(C)CC6)C[C@H]5/C=C\CCCCCC(=O)N4C3)cc(-c3nc(C(C)C)cs3)nc2c1C
[1]
  Ki: 0.4 nM
Hepatitis C virus
  EC50: 14.1 nM
[2]
  metabolized at 0.25 h, 5 µM: 28.8%

## COc1ccc2c(O[C@@H]3C[C@H]4C(=O)N[C@]5(C(=O)NS(=O)(=O)C6CC6)C[C@H]5/C=C\CCCCCCC(=O)N4C3)cc(-c3nccs3)nc2c1
[1]
  Ki: 1 nM
Hepatitis C virus
  EC50: 16.8 nM
[2]
  metabolized at 0.25 h, 5 µM: 100%

## COc1ccc2c(O[C@@H]3C[C@H]4C(=O)N[C@]5(C(=O)NS(=O)(=O)C6CC6)C[C@H]5/C=C\CCCCCCC(=O)N4C3)cc(-c3csc(NC(C)C)n3)nc2c1
[1]
  Ki: 0.9 nM
Hepatitis C virus
  EC50: 20.4 nM
[2]
  metabolized at 0.25 h, 5 µM: 91.5%

## COc1ccc2c(O[C@@H]3C[C@H]4C(=O)N[C@]5(C(=O)NS(=O)(=O)C6CC6)C[C@H]5/C=C\CCCCCC(=O)N4C3)cc(-c3nc(C(C)C)cs3)nc2c1Cl
[1]
  Ki: 0.4 nM
Hepatitis C virus
  EC50: 11.7 nM

## COc1ccc2c(O[C@@H]3C[C@H]4C(=O)N[C@]5(C(=O)O)C[C@H]5/C=C\CCCCC[C@H](NC(=O)OC5CCCC5)C(=O)N4C3)cc(-c3csc(NC(C)C)n3)nc2c1 [CILUPREVIR]
[1]
  Ki: 0.3 nM
Hepatitis C virus
  EC50: 1.63 nM
[2]
  metabolized at 0.25 h, 5 µM: 28.5%
